# Most compounds without a hit are left out; they make up all but 3% or so of the library.
# H9c2 protect: protects H9c2 cardiomyocytes from peroxide injury; H2O2 injury protection, ATPLite, 2 h; protection from H2O2 cell death, % at 20 µM; actives 0.63% (n = 360,000);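 active = compounds giving at least 50% protection of heart cells from peroxide-induced death in the single-dose screen, raw or plate-pattern-corrected value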;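 also: 0% = DMSO wells with peroxide and 100% = DMSO wells without peroxide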
# Myeloid diff 2: myeloid differentiation induction | ER-HoxA9 myeloid progenitors, lysozyme-GFP differentiation, flow cytometry | actives 1% (n = 360,000) | AID 624256 | calls only at 10 µM;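 active = normalized GFP-positive differentiation at or above the plate's own cutoff, the solvent-only control mean plus 3 SD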;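 also: cells exposed to compound for four days before flow analysis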
# HNF4A DNA FP: change in binding of human HNF4 alpha to DNA | HNF4a-FITC DNA binding, fluorescence polarization, 1 h | actives 0.3% (n = 360,000) | P41235 | activity change, % at 10 µM; in the data active = activity change above about 30%, passing the limit was not always enough
# SENP1 FRET inh: inhibitors of human SENP1 SUMO protease catalytic domain | Q9P0U3 | recombinant SENP1 catalytic domain, CyPet-SUMO1-YPet FRET cleavage | inhibition, % at 10 µM | actives 0.21% (n = 360,000) | AID 624204;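 active = inhibition at least 30% at 10 µM, raw YFP signal under a set limit, fluorescence ratio 0.5 to 1.5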;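 also: 0% = enzyme with DMSO and 100% = no enzyme wells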
#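 Test system: recombinant human SENP1 catalytic domain, His6-tagged / Medium: pH 8 Tris buffer with EDTA, NaCl, BME, BSA, NP40, catalase / Also added: SUMO1 FRET substrate flanked by Cypet and Ypet, 25 nM / Times: 50 min reaction at room temperature / Signal: FRET, CFP and YFP emission / Control set: no-enzyme low control and enzyme-plus-DMSO high control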
# Pemphigus Ab inh: human desmoglein-3 autoantibody binding inhibition; DSG3-coupled beads, scFv-anti-DSG3-GFP binding, flow cytometry; hits give low values; binding (percent of control), % at 10 µM; P32926; actives 0.48% (n = 310,000);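 active = binding more than 3 SD below its plate's average and above zero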;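 also: hits lower antibody fragment binding to DSG3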
# Target sequence (P32926 whole entry, looked up, the tested form may be a part): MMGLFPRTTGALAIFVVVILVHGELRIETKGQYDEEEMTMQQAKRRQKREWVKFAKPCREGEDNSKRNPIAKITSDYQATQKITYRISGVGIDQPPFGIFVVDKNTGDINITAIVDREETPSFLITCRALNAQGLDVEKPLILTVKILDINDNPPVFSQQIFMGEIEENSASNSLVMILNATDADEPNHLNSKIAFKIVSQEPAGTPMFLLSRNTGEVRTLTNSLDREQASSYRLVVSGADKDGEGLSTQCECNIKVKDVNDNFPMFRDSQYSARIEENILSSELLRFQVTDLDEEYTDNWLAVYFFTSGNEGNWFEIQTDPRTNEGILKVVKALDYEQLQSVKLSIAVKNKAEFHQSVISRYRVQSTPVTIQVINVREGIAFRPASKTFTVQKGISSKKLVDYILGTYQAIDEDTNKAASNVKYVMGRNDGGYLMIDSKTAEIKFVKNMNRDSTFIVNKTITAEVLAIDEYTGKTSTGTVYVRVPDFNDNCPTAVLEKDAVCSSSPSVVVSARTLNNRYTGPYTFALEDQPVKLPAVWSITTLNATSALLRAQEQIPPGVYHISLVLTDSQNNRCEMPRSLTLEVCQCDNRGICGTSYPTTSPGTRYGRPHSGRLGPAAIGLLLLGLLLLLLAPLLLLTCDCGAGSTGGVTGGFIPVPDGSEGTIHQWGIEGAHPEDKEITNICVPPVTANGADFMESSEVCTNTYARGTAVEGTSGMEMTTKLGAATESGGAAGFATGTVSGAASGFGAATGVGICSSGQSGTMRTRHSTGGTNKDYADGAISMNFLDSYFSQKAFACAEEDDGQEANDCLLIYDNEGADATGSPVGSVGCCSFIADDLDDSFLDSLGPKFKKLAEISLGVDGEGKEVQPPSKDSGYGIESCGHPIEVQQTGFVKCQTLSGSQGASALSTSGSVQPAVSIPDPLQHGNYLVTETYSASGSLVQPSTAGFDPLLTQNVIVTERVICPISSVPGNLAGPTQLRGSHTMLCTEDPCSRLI
# Granule exo inh: blocks lytic granule exocytosis; TALL-104 LAMP-1 surface exposure, flow cytometry; cells stimulated with thapsigargin and PMA; actives 0.66% (n = 360,000); inhibition, % at 10 µM;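 active = inhibition above about 55%, limit read from the data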
# Myeloid diff: compounds promoting myeloid differentiation; AID 651706; calls only; shares compounds with Myeloid diff 2; ER-HoxA9 myeloid progenitors, GFP/Mac1 double-positive flow; actives 2% (n = 2,300);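 active = share of green or green-and-red cells above 9 and 9% in run 1 or 4 and 3% in run 2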
# GFP autofluor: compound fluorescence in myeloid differentiation counter-screen. ER-HoxA9 myeloid progenitors, no estrogen, GFP autofluorescence flow cytometry; vehicle wells 0%, positive control 100%. actives 7.4% (n = 2,300). shares compounds with Myeloid diff 2. fluorescence response, % (no concentration beside the values);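 active = over 5% cells positive for green fluorescent reporter, or over 2% positive for both it and APC stain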;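 also: range taken on the double positive population between DMSO and positive control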
# Active calls of the source: *; i = inactive; ? = inconclusive; / = not tested or not shown; + = active, no number.
SMILES,H9c2 protect,Myeloid diff 2,HNF4A DNA FP,SENP1 FRET inh,Pemphigus Ab inh,Granule exo inh,Myeloid diff,GFP autofluor
O=C(Nc1ccc(C(F)(F)F)cc1)C1CCCCN1S(=O)(=O)c1ccccc1 (centres undefined),-12,i,0,-3,95,16,/,/
C=CCN1C(=O)C(C)(C)N(C(C)=O)c2ccccc21,-1,i,5,2,101,-2,/,/
COc1ccc(C)cc1NC(=O)CN1CCN(C/C=C/c2ccccc2)CC1,5,i,1,-3,107,-9,/,/
COc1cccc(/C=N/NC(=O)CC(=O)NCCc2ccccc2)c1OC,-6,i,2,1,/,-7,/,/
COC(=O)c1ccccc1NC(=O)C1CCC(=O)N1S(=O)(=O)c1ccc(C)cc1 (centres undefined),3,i,3,0,99,-1,i,0
N#Cc1nn(-c2ccccc2)nc1N1CCCCC1,-14,+,2,1,109,-2,i,0
O=C(NCCc1c[nH]c2ccccc12)/C(=C\c1cccnc1)NC(=O)c1ccccc1Br,37,+,2,4,102,13,i,0
CC(C)CSc1ncnc2c1oc1nc3c(cc12)COC(C)(C)C3,7,i,1,-7,94,2,i,2
Oc1ccccc1N=Cc1c(O)ccc2ccccc12,49,+,106,-26,105,4,i,0
COc1ccc2cc(CN(Cc3ccco3)C(c3nnnn3C3CCCCC3)C(C)C)c(=O)[nH]c2c1 (centres undefined),14,+,-5,-25,107,5,i,1
CN1C(=O)/C(=C/c2cn(CC(=O)N3CCCCC3)c3ccccc23)NC1=S,5,+,2,-31,?,-2,i,97*
Cc1nnc(SCC(=O)Nc2cccc(Cl)c2)n1CC1CCCO1 (centres undefined),1,i,4,-3,/,-4,/,/
CCNc1nc(-c2cc(C)n(Cc3ccco3)c2C)cs1,-3,i,-8,17,91,-2,/,/
COc1ccc(NC(=O)C2Cc3c(-c4cccc(C(C)=O)c4)ccnc3O2)cc1 (centres undefined),1,?,1,-3,/,1,/,/
COc1ccc(-c2cc(C(=O)OCC(=O)N3CCOCC3)c3ccccc3n2)cc1,6,i,4,-15,93,-13,/,/
CCc1cccc(CC)c1NC(=O)NC1CCCCC1,0,+,1,1,99,-3,i,0
Cc1ccc(S(=O)(=O)N(C)C[C@@H]2OCc3cn(nn3)CCCC(=O)N([C@@H](C)CO)C[C@H]2C)cc1,0,i,8,1,103,-8,i,0
CN(C)C(CNC(=O)c1ccc(C(=O)c2ccccc2)cc1)c1ccccc1 (centres undefined),4,i,-2,-1,104,6,/,/
NC1=NC[C@H](Cc2ccccc2)N1CC1CCCCC1,-16,i,-1,-1,100,6,/,/
O=C(CCC(=O)N(CC(=O)NC1CCCCC1)c1ccc2c(c1)OCO2)Nc1ccccn1,-2,i,0,2,115,0,i,0
COc1ccccc1-n1c(CNc2ccc(F)cc2)nnc1SCC(=O)Nc1cc(C)on1,-13,i,2,-1,103,-1,i,0
Cn1c(N)c(C(=O)COC(=O)c2ccccc2C(=O)c2ccc(Cl)cc2)c(=O)n(C)c1=O,13,i,0,1,90,-1,i,1
C[C@H](N)C(=O)N1CCC(C(=O)N[C@@H](Cc2ccccc2)C(=O)Nc2ccc(F)cc2)CC1,-4,i,0,4,104,5,i,0
CCc1nc(N)nc(N)c1-c1ccc(Cl)c(N=[N+]=[N-])c1,-2,?,1,-2,89,-11,/,/
CC1(C(=O)NS(=O)(=O)c2cccc(F)c2)CCN1C(=O)C1CCCCC1 (centres undefined),3,i,2,4,/,-4,/,/
SMILES,H9c2 protect,Myeloid diff 2,HNF4A DNA FP,SENP1 FRET inh,Pemphigus Ab inh,Granule exo inh,Myeloid diff,GFP autofluor
O=C(Cn1nnc(-c2ccccc2)n1)N/N=C/c1cc([N+](=O)[O-])ccc1O,39,i,-2,-25,113,-3,/,/
O=C(COC(=O)c1ccc(NS(=O)(=O)c2cccs2)cc1O)NCc1ccccc1,-1,i,2,6,/,7,i,0
Nc1c(C(=O)Nc2ccc(F)cc2)nnn1-c1cccc(C(F)(F)F)c1,-3,i,1,1,93,-1,/,/
COc1ccc2[nH]c(=O)c(CN(Cc3ccco3)Cc3nnnn3Cc3ccccc3)cc2c1,66*,i,3,-8,100,-4,i,0
CCc1ccc(CNC(=O)CCc2nnc(Cc3cccc(C(F)(F)F)c3)o2)nc1,-20,+,1,-1,108,-3,i,0
COC(=O)c1ccc(COC(=O)C(CCSC)NC(=O)COc2ccccc2)cc1 (centres undefined),9,i,3,6,74,0,/,/
c1ccc(OCCN2CCNCC2)cc1,1,i,2,3,117,-3,/,/
CC(C)(C)c1cc(C(=O)N/N=C/c2cc3c(cc2Br)OCO3)n[nH]1,4,i,1,-2,101,-1,/,/
Cc1c(C)c2ccc(OCC(=O)N3CCOCC3)c(C)c2oc1=O,7,i,-3,1,119,1,/,/
COc1ccccc1NS(=O)(=O)c1cc(NC(=O)Cc2n[nH]c(=O)c3ccccc23)ccc1Cl,70*,i,3,1,118,1,i,0
COc1ccc(CNC(=O)C2CCCN(S(=O)(=O)c3c(C)n[nH]c3C)C2)cc1 (centres undefined),5,i,0,5,107,2,i,2
OCCN(Cc1ccccc1)Cc1ccc(F)c(F)c1,-3,i,1,0,93,-5,i,0
N#CCC(=O)Nc1ccc(C(=O)OC(C(=O)Nc2cc(C(F)(F)F)ccc2Cl)c2ccccc2)cc1 (centres undefined),-11,+,9,-24,87,4,i,1
COc1ccccc1C(NC(=O)C1CCN(CCOc2ccc(Cl)cc2Cl)CC1)c1ccccn1 (centres undefined),7,i,-3,-1,/,-1,/,/
Cc1cc(C)c(OCC(=O)OCC(=O)NCC2CCCCC2)c(C)c1,0,i,2,0,95,-1,/,/

# Screening data as filed in PubChem.
